Experimental data from ChEMBL document CHEMBL1148798, “High-efficacy 5-HT1A agonists for antidepressant treatment: a renewed opportunity” (J Med Chem, 2007).

Legend:
[1] = target: T1, 5-hydroxytryptamine receptor 1A (Rattus norvegicus, UniProt P19327); test: Binding affinity to 5HT1A receptor in rat cortex membrane; assay type: cell membranes
T1 sequence (P19327 whole entry): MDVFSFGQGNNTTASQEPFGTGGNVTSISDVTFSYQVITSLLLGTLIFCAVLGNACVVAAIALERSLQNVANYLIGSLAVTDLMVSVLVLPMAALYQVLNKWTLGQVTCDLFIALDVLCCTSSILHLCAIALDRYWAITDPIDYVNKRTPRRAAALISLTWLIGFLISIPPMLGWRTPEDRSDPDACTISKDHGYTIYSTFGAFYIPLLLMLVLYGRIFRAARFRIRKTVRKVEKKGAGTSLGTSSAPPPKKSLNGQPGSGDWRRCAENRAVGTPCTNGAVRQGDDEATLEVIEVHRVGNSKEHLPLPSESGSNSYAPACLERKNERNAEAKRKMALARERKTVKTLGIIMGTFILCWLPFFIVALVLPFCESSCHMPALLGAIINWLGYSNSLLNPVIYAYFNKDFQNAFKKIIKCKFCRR

[2] = target: T2, 5-hydroxytryptamine receptor 1A (Homo sapiens, UniProt P08908); test: Agonist activity at human 5HT1A receptor expressed in C6 cells assessed as stimulation of [35S]GTPgammaS binding; assay type: functional, cell-based
T2 sequence (P08908 whole entry): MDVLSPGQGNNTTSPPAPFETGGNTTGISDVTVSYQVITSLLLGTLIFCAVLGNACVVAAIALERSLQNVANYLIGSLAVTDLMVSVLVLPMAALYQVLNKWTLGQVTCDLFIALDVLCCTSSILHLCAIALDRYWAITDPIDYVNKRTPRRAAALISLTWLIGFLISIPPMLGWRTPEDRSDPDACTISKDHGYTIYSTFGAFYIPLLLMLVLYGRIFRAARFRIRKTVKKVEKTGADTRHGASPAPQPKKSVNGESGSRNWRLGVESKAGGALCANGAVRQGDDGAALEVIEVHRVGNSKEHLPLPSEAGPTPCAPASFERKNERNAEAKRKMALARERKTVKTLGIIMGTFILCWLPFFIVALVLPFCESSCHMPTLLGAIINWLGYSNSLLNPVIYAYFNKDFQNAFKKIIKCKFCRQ

[3] = target: T3, 5-hydroxytryptamine receptor 1A (Homo sapiens) (UniProt P08908); test: Agonist activity at human 5HT1A receptor expressed in C6 cells assessed as stimulation of [35S]GTP-gamma-S binding relative to 5-hydroxytryptamine; assay type: functional, cell-based
T3 sequence (whole entry): T2 sequence (P08908 whole entry)
Outline: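 Membranes from C6-glial cells expressing h5-HT1A, diluted 20-fold in 20 mM HEPES with 30 µM GDP, 100 mM NaCl, 3 mM MgCl2, 0.2 mM ascorbic acid (16-38 µg protein). Compound preincubated 30 min at 25 °C, then 500 pM [35S]GTPγS added. Six concentrations tested. Nonspecific binding with 10 µM GTPγS.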

Rattus norvegicus [4] = test: Antidepressant like activity in orally dosed rat after 60 mins by forced swimming test; assay type: functional; conditions: po, 1 h
Outline: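 Porsolt-type test in rats: 15 min swim in a cylinder with 17 cm water at 25 °C, then 5 min retest 24 h later. Immobility scored blind. Vehicle po after session 1. Compound or vehicle po (10 mL/kg) 1 h before retest, n = 5-12 per dose, doses 0.01-40 mg/kg. Responders had immobility <138 s. […] MSD by Kruskal-Wallis then Dunn's test.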

Rattus norvegicus [5] = test: Induction of flat body posture in orally dosed rat as after 60 mins; assay type: functional; conditions: po, 1 h
Outline: (§1)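 Compounds given po in H2O (10 mL/kg) to rats, five per dose, doses as free base. Forepaw treading sampled in 10 s per rat repeated 10 times over 10 min at 55-65 min. Present if uninterrupted for ≥3 s, responder if score ≥1. Flat body posture scored if present the whole period. […] Ratio is FBP ED50/FPT ED50.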

Rattus norvegicus [6] = test: Induction of forepaw treading in orally dosed rat after 60 mins; assay type: functional; conditions: po, 1 h; outline: as §1
Rattus norvegicus [7] = organism: Rattus norvegicus; test: Ratio of ED50 for flat body posture induction in rat to ED50 for forepaw treading induction in rat
[8] = Dissociation constant, pKa of the compound; assay type: physicochemical
[9] = Lipophilicity, log D of the compound; assay type: physicochemical; conditions: octanol/water
[10] = Bioavailability in orally dosed rat; assay type: ADME, organism-based; conditions: in vivo, po
[11] = Bioavailability in dog; assay type: ADME, organism-based, Canis lupus familiaris; conditions: in vivo
[12] = Bioavailability in rat; assay type: ADME, organism-based; conditions: in vivo

| SMILES | Ki [1] [nM] | EC50 [2] [nM] | Emax [3] [%] | ED50 (Rattus norvegicus [4]) [mg/kg] | ED50 (Rattus norvegicus [5]) [mg/kg] | ED50 (Rattus norvegicus [6]) [mg/kg] | other results |
| --- | --- | --- | --- | --- | --- | --- | --- |
| O=C(c1ccc(F)c(Cl)c1)N1CCC(F)(CNCc2ncc(CO)cn2)CC1 | 117 | – | – | – | – | – | – |
| Cc1ccc(CNCC2(F)CCN(C(=O)c3ccc(F)c(Cl)c3)CC2)nn1 | 5.62 | 7940 | 89.7 | – | – | – | – |
| CCCN(CCC)C1CCc2cccc(O)c2C1 (stereo unspecified) [8-OH-DPAT] | – | – | 35.9 | 0.75 | > 40 | 40 | – |
| CNc1nc(CNCC2(F)CCN(C(=O)c3ccc(F)c(Cl)c3)CC2)ncc1C | 1.74 | 85.1 | 64.1 | – | – | – | – |
| O=C(c1ccc(F)c(Cl)c1)N1CCC(F)(CNCc2ccc(CF)cn2)CC1 | 1.2 | 229 | 61 | 0.17 | 16 | 6.1 | Ratio (Rattus norvegicus [7]): 2.6 |
| CNc1nc(CNCC2(F)CCN(C(=O)c3ccc(F)c(Cl)c3)CC2)ncc1Cl | 0.741 | 42.7 | 71.8 | 0.32 | – | – | – |
| O=C(c1ccc(F)c(Cl)c1)N1CCC(F)(CNCc2ncc(Cl)cn2)CC1 | 3.39 | 155 | 76 | 0.03 | – | – | – |
| Cc1cnc(CNCC2(F)CCN(C(=O)c3ccc(F)c(Cl)c3)CC2)cn1 | 66.1 | – | – | – | – | – | – |
| Cc1cnc(CNCC2(F)CCN(C(=O)c3ccc(F)c(Cl)c3)CC2)nc1 | 2.24 | 389 | 70.3 | 0.05 | 8.3 | 1.5 | pKa [8]: 6.7; Ratio (Rattus norvegicus [7]): 5.5; logD [9]: 1.5; bioavailability [10]: > 80% |
| COc1ccnc(CNCC2(F)CCN(C(=O)c3ccc(F)c(Cl)c3)CC2)n1 | 6.46 | 447 | 75.5 | – | – | – | – |
| CCc1cnc(CNCC2(F)CCN(C(=O)c3ccc(F)c(Cl)c3)CC2)nc1 | 56.2 | – | – | – | – | – | – |
| O=C(c1ccc(F)c(Cl)c1)N1CCC(F)(CNCc2ncccn2)CC1 | 95.5 | – | – | – | – | – | – |
| O=C(c1ccc(F)c(Cl)c1)N1CCC(F)(CNCc2nccc(-c3ccco3)n2)CC1 | 0.427 | 10 | 79 | > 2.5 | – | – | – |
| CNc1ccnc(CNCC2(F)CCN(C(=O)c3ccc(F)c(Cl)c3)CC2)n1 | 4.79 | 309 | 58.8 | – | – | – | – |
| Cc1ccc(CNCC2(F)CCN(C(=O)c3ccc(F)c(Cl)c3)CC2)nc1 [BEFIRADOL] | – | – | – | 0.06 | 1.4 | 0.38 | pKa [8]: 6.4; bioavailability [11]: > 70%; logD [9]: 2.6; bioavailability [12]: > 70% |
| O=C(c1ccc(F)c(Cl)c1)N1CCC(F)(CNCc2ncc(C(F)F)cn2)CC1 | 25.1 | 3630 | 82.5 | – | – | – | – |
| O=C(c1ccc(F)c(Cl)c1)N1CCC(F)(CNCc2ccc(C(F)F)cn2)CC1 | 3.8 | 240 | 96.4 | – | 4.2 | 2.5 | Ratio (Rattus norvegicus [7]): 1.7 |
| O=c1[nH]c2ccccc2n1CCN1CCN(c2cccc(C(F)(F)F)c2)CC1 [FLIBANSERIN] | 11.7 | 631 | 72 | > 320 | 20 | > 40 | – |
| CN(C)c1ccnc(CNCC2(F)CCN(C(=O)c3ccc(F)c(Cl)c3)CC2)n1 | 2.29 | 89.1 | 63.4 | – | – | – | – |
| CC(=O)Nc1cccc(N2CCN(CCCCNS(=O)(=O)CC3CCCCC3)CC2)c1 [NALUZOTAN] | 30.2 | 93.3 | 6.6 | > 40 | > 40 | > 40 | – |
| O=C(c1ccc(F)c(Cl)c1)N1CCC(F)(CNCc2ccc(Cl)cn2)CC1 | 0.692 | 69.2 | 80.4 | – | 4.9 | 3.8 | Ratio (Rattus norvegicus [7]): 1.3 |
| O=C(O)c1ccc(CNCC2(F)CCN(C(=O)c3ccc(F)c(Cl)c3)CC2)nc1 | > 10000 | – | – | – | – | – | – |
| O=C(c1ccc(F)c(Cl)c1)N1CCC(F)(CNCc2ccc(CO)cn2)CC1 | 7.41 | 2040 | 80 | – | – | – | – |
| COC(=O)c1cnc(CNCC2(F)CCN(C(=O)c3ccc(F)c(Cl)c3)CC2)nc1 | 219 | – | – | – | – | – | – |
